Laboratory results: ChEMBL document CHEMBL4190221, “Inhibition of Proliferation of Vascular Smooth Muscle Cells by Cucurbitanes from Momordica charantia” (J Nat Prod, 2017)
Active and inactive are the calls of the source. The rule behind the calls is not given here.

Tests used:
VSMC [1] = assay: Cytotoxicity against Sprague-Dawley rat VSMC assessed as decrease in cell viability at 5 to 10 uM after 24 hrs by MTT assay; format: cell-based
Outline: (§1)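 Primary aortic smooth muscle cells from Sprague-Dawley rats, passages 7–10, grown in DMEM/10% FBS at 37 °C and seeded at 3.0 × 10^4 cells/mL. Cells were serum-starved 24 h, then exposed to compound for 24 h alongside a 0.1% DMSO control and a digitonin 100 μg/mL cytotoxicity control. MTT 5 mg/mL was added for 2 h, formazan taken up in DMSO, and OD read at 565 nm. Four independent experiments, each in triplicate.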

VSMC [2] = assay: Inhibition of PDGF-induced Sprague-Dawley rat VSMC proliferation at 5 to 10 uM pretreated for 2 hrs followed by PDGF stimulation measured after 24 hrs by MTT assay; format: functional, cell-based
Outline: (§2)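 Rat aortic VSMCs (Sprague-Dawley, passages 7–10) were seeded at 3.0 × 10^4 cells/mL, grown 24 h in DMEM/10% FBS, then serum-starved 24 h. Compound was added 2 h before PDGF 25 ng/mL, followed by 24 h more incubation. Paclitaxel 1 μM served as positive control. MTT read-out at 565 nm. Four independent experiments in triplicate, compared against PDGF-stimulated cells.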

VSMC [3] = assay: Inhibition of PDGF-induced Sprague-Dawley rat VSMC proliferation at 10 uM pretreated for 2 hrs followed by PDGF stimulation measured after 24 hrs by MTT assay relative to control; format: functional; outline: as §2
VSMC [4] = assay: Cytotoxicity against Sprague-Dawley rat VSMC assessed as decrease in cell viability at >5 uM after 24 hrs by MTT assay; format: cell-based; outline: as §1
VSMC [5] = assay: Cytotoxicity against Sprague-Dawley rat VSMC assessed as decrease in cell viability at 0.5 to 1 uM after 24 hrs by MTT assay; format: cell-based; outline: as §1

Row | SMILES | Activity (VSMC [1]) | inhibition (VSMC [2]) | inhibition at 10 µM (VSMC [3]) [%] | Activity (VSMC [4]) | Activity (VSMC [5])
1 | C[C@H](C/C=C/C(C)(C)O)[C@H]1CC[C@@]2(C)[C@@H]3C=C[C@@]45OC(=O)[C@]3(CC[C@]12C)[C@@H]4CC[C@H](O[C@@H]1O[C@H](CO)[C@@H](O)[C@@H](O)[C@H]1O)C5(C)C | Non-Toxic | Active |  |  | 
2 | CO[C@H]1O[C@]23C=C[C@@H]4[C@@]1(CC[C@]1(C)[C@@H]([C@H](C)C/C=C/C(C)(C)OC)CC[C@@]41C)[C@@H]2CC[C@H](OC(=O)CC(=O)O)C3(C)C | Non-Toxic |  | 72.4 |  | 
3 | CO[C@H](C=C(C)C)C[C@@H](C)[C@H]1CC[C@@]2(C)[C@@H]3[C@@H](OC)C=C4[C@@H](CC[C@H](OC(=O)CC(=O)O)C4(C)C)[C@]3(C=O)CC[C@]12C | Non-Toxic |  | 67.9 |  | 
4 | CO[C@H]1O[C@]23C=C[C@@H]4[C@@]1(CC[C@]1(C)[C@@H]([C@H](C)C/C=C/C(C)(C)OC)CC[C@@]41C)[C@@H]2CC[C@H](OC(=O)C(=O)O)C3(C)C | Non-Toxic |  |  |  | 
5 | COC(C)(C)/C=C/C[C@@H](C)[C@H]1CC[C@@]2(C)[C@@H]3[C@@H](O)C=C4[C@@H](CC[C@H](OC(=O)CC(=O)O)C4(C)C)[C@]3(C=O)CC[C@]12C | Non-Toxic | Active |  |  | 
6 | COC(C)(C)/C=C/C[C@@H](C)[C@H]1CC[C@@]2(C)[C@@H]3C=C[C@@]45OC(=O)[C@]3(CC[C@]12C)[C@@H]4CC[C@H](OC(=O)CC(=O)O)C5(C)C |  |  |  | Toxic | Non-Toxic
7 | C[C@H](C/C=C/C(C)(C)O)[C@H]1CC[C@@]2(C)[C@@H]3[C@@H](O)C=C4[C@@H](CC[C@H](OC(=O)CC(=O)O)C4(C)C)[C@]3(C=O)CC[C@]12C | Non-Toxic | Active |  |  | 
